Measurements reported in article PMC2582604 (Nucleic Acids Research, 2008).

Experiments:
[1] = tested on: HeLa pLuc705 cells; assay: HeLa pLuc705 splicing redirection, luciferase upregulation; assay type: cell-based
Outline: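 HeLa pLuc705 cells were seeded at 1.75 × 10^5/well and grown overnight. Test compound was added for 4 h in OptiMEM without transfection agent, then diluted with DMEM/10% FBS for a further 20 h. Cells were washed in ice-cold PBS and lysed. Luminescence was normalised to BCA protein (550 nm) and expressed as RLU/µg protein or fold over background. Triplicates averaged.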

[2] = Serum stability assay; assay type: in vitro ADME, mouse; details: 37°C
Outline: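 Conjugate (20 μM) incubated at 37°C in PBS with 20% mouse serum (from clotted blood of female Balb/c mice, cleared by 3 × 30 min centrifugation at 4°C). Aliquots at 0, 15, 30, 60 and 120 min were quenched in 10% dichloroacetic acid in H2O/CH3CN (50/50) and held at –20°C. Supernatant after protein pelleting was analysed by MALDI-TOF MS; cleavage sites were assigned from fragment masses, semi-quantitatively.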

[3] = tested on: HeLa pLuc705 cells; assay: Energy dependence of uptake; assay type: cell-based; details: 1 µM conjugate, 30 min pre-incubation, 1 h incubation, luciferase read-out
Outline: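 Cells pre-incubated 30 min in OptiMEM at either 37°C or 4°C. Conjugate was then added at 1 μM final and incubation continued 1 h. Read-out was luciferase in lysates, normalised to BCA protein, as in the splicing redirection assay.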

[4] = tested on: HeLa pLuc705 cells; assay: Endocytosis inhibitor study, luciferase read-out; assay type: cell-based; details: 1 μM conjugate
Outline: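 HeLa pLuc705 cells pre-incubated 30 min in OptiMEM at 37°C with inhibitor: chlorpromazine 30 μM or K+ depletion (clathrin), nystatin 50 μM or filipin-III 5 μg ml–1 (caveolae), methyl-β-cyclodextrin 2.5 mM or EIPA 1 mM (macropinocytosis). Inhibitor levels and timings were set to spare protein synthesis. Conjugate then added to 1 μM final for 30 min. Luciferase read as in the splicing assay.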

[5] = tested on: dystrophin pre-mRNA exon 23 in mdx myoblasts; assay: Exon skipping after electroporation into mdx myoblasts; assay type: cell-based, mouse; details: 0.5 nmol electroporated into mdx myoblasts, 24 h, nested RT-PCR
Outline: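 H2K mdx myoblasts (undifferentiated) were grown 2 days at 33°C, 10% CO2, in 20% FBS/DMEM with interferon γ, then trypsinised. 1.5 × 10^6 cells/100 µl Nucleofector Solution V were pulsed with 0.5 nmol PNA, conjugate or sense control PNA (program T-020). Cells rested 10 min at room temperature in OptiMEM, then cultured 24 h on gelatin at 33°C. Total RNA underwent one-step RT-PCR then nested PCR; 2% agarose gel.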

[6] = tested on: aberrant β-globin intron 705 site in HeLa pLuc705 cells; assay: HeLa pLuc705 splicing redirection, RT-PCR analysis; assay type: cell-based; details: RT-PCR assay
Outline: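 HeLa pLuc705 cells were treated with increasing conjugate concentrations as in the luciferase assay (4 h OptiMEM, then 20 h with added serum medium). Total RNA was extracted from the leftover lysate after luciferase and protein measurement. RT-PCR products were separated on 2% agarose and gels scanned to quantify aberrant versus correctly spliced RNA. EC50 of splicing redirection was taken from the dose series.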

Substance: (R-Ahx-R)3IHILFQNdRRMKWHKBC [Pip2b–PNA705]
- activity compared to RXR4–PNA705 ([1]; HeLa pLuc705, absence of transfection or permeabilization agent): 3- to 4 fold
- stability to serum proteolysis ([2]; 20 μM conjugate, PBS with 20% mouse serum, 1 h, MALDI-TOF MS): predominantly stable for 1 h
- uptake mechanism from splicing redirection activity at 37°C and 4°C [3]: energy-dependent uptake mechanism
- effect of EIPA on luciferase expression ([4]; EIPA 1 mM (macropinocytosis)): no effect
- inhibitory effect of fillipin-III on luciferase expression ([4]; fillipin-III 5 μg ml–1 (caveolae)): 36%
- effect of methyl-β-cyclodextrin on luciferase expression ([4]; methyl-β-cyclodextrin 2.5 mM (macropinocytosis)): increased luciferase expression
- inhibitory effect of nystatin on luciferase expression ([4]; nystatin 50 μM (caveolae)): 12%

Substance: (R-Ahx-R)3IdKILFQNdRRMKWHKBC [Pip2a–PNA705]
- uptake mechanism from splicing redirection activity at 37°C and 4°C [3]: energy-dependent uptake mechanism

Substance: sense control PNA: sense 20-mer PNA control sequence AGGTAAGCCGAGGTTTGGCC (all peptide nucleic acid (PNA))
- exon skipping after electroporation [5]: no exon skipping

Substance: (RXR)3-IKILFQN-R|RMKWKKC [Pip1–PNA705]
- EC50 improvement relative to R6Pen–PNA [6]: about 2 fold
- fold increase in luminescence compared to R6Pen–PNA705 ([1]; at similar concentrations, HeLa pLuc705 luciferase assay): two to three times
- time to full cleavage in 20% mouse serum ([2]; 20 μM conjugate, PBS with 20% mouse serum, MALDI-TOF MS): ≤ 1 h
- major serum proteolytic cleavage site ([2]; 20% mouse serum, fragment masses by MALDI-TOF MS): between amino acids R17 and R18
- uptake mechanism from splicing redirection activity at 37°C and 4°C [3]: energy-dependent uptake mechanism
